OX1R antag-1 – OX1R (human) antagonism. AID 485270. OX1R-expressing cells, FRET antagonist read-out. hit rate 1.8% among 330,000. O43613. inhibition, % at 6.6 µM; in the data active = inhibition mostly above about 38%, no sharp cut-off; inactive = mostly below about 40%;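 note: 0% = agonist challenge alone and 100% = reference antagonist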
TAAR1 antag – human TAAR1 antagonism | hit rate 1.5% among 360,000 | Q96RJ0 | AID 624466 | inhibition, % at 3 µM | CHO RD-HGA16 TAAR1, Fluo-8 calcium fluorescence, antagonist;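 active = inhibition above a per-plate cutoff, the mean inhibition of test compounds on that plate plus 3 SD, cut at about 49% in these data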;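 note: 0% = DMSO plus EC80 beta-PEA response and 100% = DMSO alone without agonist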
Target sequence (Q96RJ0 whole entry, looked up): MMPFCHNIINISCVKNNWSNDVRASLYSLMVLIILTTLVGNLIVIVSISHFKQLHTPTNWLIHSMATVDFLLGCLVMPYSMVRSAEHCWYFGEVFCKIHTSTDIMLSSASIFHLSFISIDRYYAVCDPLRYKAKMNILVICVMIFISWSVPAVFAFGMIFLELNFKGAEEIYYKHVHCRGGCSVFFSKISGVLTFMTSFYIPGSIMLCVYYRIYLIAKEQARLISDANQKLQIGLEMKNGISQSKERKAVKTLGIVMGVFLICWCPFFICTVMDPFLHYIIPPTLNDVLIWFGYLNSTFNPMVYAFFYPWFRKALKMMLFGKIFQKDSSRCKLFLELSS
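Material: RD-HGA16 CHO cells with stable hTAAR1 and Gα16; Dosing: single nominal final test compound concentration of 3 µM; Schedule: seeding 17-24 h prior, 75-min 37 °C, 30-min RT dye loading; Detection: kinetic Fluo-8 calcium fluorescence measurement; Measure: % inhibition from peak post-agonist over basal fluorescence ratio; Benchmarks: vehicle and agonist controls.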
OX1R antag-2 – blocks the human orexin 1 receptor. inhibition, % at 5 µM. CHO/OX1R cells, Fluo-8 calcium fluorescence, orexin A. hit rate 0.43% among 330,000. O43613;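 active = inhibition above its plate's threshold, mean inhibition of all tested compounds on the plate plus 3 SD, cut at about 37% in these data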;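 note: 0% = orexin A challenge wells and 100% = SB-334867-A antagonist wells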
CHO parental Ca – signal in parental CHO cells, OX1R antagonist counter-screen; parental CHO-K1, ATP-induced calcium, Fluo-8 fluorescence; inhibition, % at 5.6 µM; hit rate 0.63% among 330,000; AID 463079;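 active = inhibition above that plate's mean sample inhibition plus 3 SD, cut at about 26% in these data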;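 note: 0% = ATP-challenged DMSO wells and 100% = DMSO wells without ATP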
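Material – parental CHO cells · Reagent – ATP stimulus · Compound – single nominal dose of 5.6 µM per compound · Detection – Fluo-8 fluorescence · Read-out basis – percent inhibition of calcium signal · Controls – ATP-challenged DMSO wells low, unchallenged DMSO wells high · Repeats – no replicates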
TAAR1 agonist – human TAAR1 agonism. Q96RJ0. CHO RD-HGA16 TAAR1, Fluo-8 calcium fluorescence; vehicle wells 0%, saturating PEA agonist 100%. activation, % at 3 µM. hit rate 0.99% among 360,000;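 active = activation above the mean activation of all test compounds in the run plus 3 SD, cut at about 38% in these data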
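Signal – calcium-sensitive Fluo-8 signal, excitation 470-495, emission 515-575 nm · System – RD-HGA16 (CHO) cells co-expressing Gα16 and hTAAR1 · Incubation – 17-24 h seeding, 75 min 37 °C dye, 30 min RT · Compound dosing – 3 µM single concentration · Repeats – no replicates (n 1)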
GPR7 antagonist – human neuropeptides B/W receptor 1 antagonism; hit rate 1.1% among 290,000; inhibition, % at 4.4 µM; GPR7-expressing cells, fluorescence antagonist assay; in the data active = inhibition above about 16%, passing the limit was not always enough;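 note: cells stimulated with the agonist NPW; 0% = agonist with vehicle and 100% = vehicle without agonist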
Target sequence (P48145 whole entry, looked up): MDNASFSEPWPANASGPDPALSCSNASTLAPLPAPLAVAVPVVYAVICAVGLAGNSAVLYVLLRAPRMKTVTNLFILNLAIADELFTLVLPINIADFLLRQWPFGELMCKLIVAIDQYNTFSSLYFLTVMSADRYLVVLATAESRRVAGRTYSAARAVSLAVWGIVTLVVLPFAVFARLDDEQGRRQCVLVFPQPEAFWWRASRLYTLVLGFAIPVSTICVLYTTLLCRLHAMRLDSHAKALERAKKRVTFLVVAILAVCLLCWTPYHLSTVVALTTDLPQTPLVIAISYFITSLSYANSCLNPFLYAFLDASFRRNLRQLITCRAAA
* = called active by the depositor; . = no result shown. Rows were chosen to be rich in hits. Some 4.6% of all compounds tested hit in one or more screens of this group.

SMILES	OX1R antag-1	TAAR1 antag	OX1R antag-2	CHO parental Ca	TAAR1 agonist	GPR7 antagonist
CC[C@@]1(O)C(=O)OCc2c1cc1n(c2=O)Cc2cc3c(CN(C)C)c(O)ccc3nc2-1	46.0*	-5.8	-15.8	-4.0	9.1	.
CC(=O)Nc1ccc(NC(=O)C(C)OC(=O)CCCN2C(=O)c3cccc4cccc(c34)C2=O)cc1 (stereo unspecified)	74.1*	-1.1	-4.0	-23.6	10.0	.
C[C@@H]1NS(=O)(=O)c2ccc(F)cc2O[C@@H]1c1ccccc1	.	0.1	.	.	1.1	.
COc1cc(F)cc(-c2ccc3c(c2)c(-c2cccs2)c(-c2cc(OC)cc(OC)c2)n3C)c1	4.1	10.4	7.8	-0.8	49.8*	.
CCOC(=O)c1c(C)[nH]c(C(=O)COC(=O)c2cccnc2Cl)c1C	8.7	10.4	-11.4	-10.9	10.1	.
Cc1cccc(C)c1OCC(=O)NNC(=S)NC(=O)C1CC1	22.9	19.5	-9.8	-8.2	47.8*	-12.1
C[C@H](O)C#Cc1ccc2c(c1)O[C@@H](CN(C)Cc1ccc(-c3ccccc3)cc1)[C@H](C)CN([C@@H](C)CO)S2(=O)=O	.	51.1*	.	.	5.8	.
COn1c2c(c3c4no[n+]([O-])c4ccc31)CCCC2	30.8	-9.4	-20.5	-11.2	-1.8	8.1
COc1ccc2[nH]c(=O)c(CN(Cc3ccccc3OC)Cc3nnnn3CC3CCCO3)cc2c1 (stereo unspecified)	44.9	-13.3	-15.5	-30.7	1.2	-13.8
CC(=Nc1ccc(Cl)cc1N)c1c(O)cc(C)oc1=O	.	6.1	.	.	-2.1	.
O=C(CSc1nc2ccccc2c(=O)n1Cc1ccco1)c1ccc(F)cc1	11.7	49.8*	-21.9	6.6	10.3	-3.5
NC(=O)c1ccc(N2CCN(S(=O)(=O)c3ccccc3)CC2)c([N+](=O)[O-])c1	55.7	34.1	23.3	31.9	8.9	3.4
CCOc1ccccc1NCc1cc(=O)oc2cc(C)ccc12	46.5*	10.9	-11.8	-28.4	-0.6	11.2
O=C(Cc1cccs1)N=Nc1c(O)[nH]c2ccccc12	17.0	-12.3	-13.5	-10.4	5.8	3.6
COC(=O)c1cc2c(c3c4cc(F)ccc4n(S(=O)(=O)c4ccc(OC)cc4)c13)C(=O)N(C)C2	.	14.4	.	.	-1.1	.
COC(=O)c1c(C)[nH]c(C(=O)C(C)OC(=O)C2CC(=O)N(c3ccc(C)cc3)C2)c1C (stereo unspecified)	6.8	20.8	65.8*	46.1*	7.2	.
Cc1cc(CN2C(=O)c3ccccc3C2=O)on1	3.9	-3.5	-8.7	-12.8	13.0	-20.5
COC(=O)c1ccc(CN2C(=O)[C@]3(OCCC=C[C@H]3C)c3cc(OC)ccc32)cc1	.	-34.4	.	.	0.1	.
CC(C)OC(=O)[C@@H](Cc1ccccc1)N[C@H](/C=C/c1ccccc1)[C@@H](O)Cc1ccccc1	.	26.2	.	.	-0.4	.
CC(CNC(=O)Cn1ccc2cc(S(=O)(=O)N3CCCC3)ccc21)c1ccccc1 (stereo unspecified)	42.8*	-14.7	14.6	-20.0	8.8	-3.0
c1ccc(CNc2ncnc3sccc23)cc1	10.3	12.6	24.9	19.8	2.9	6.5
COc1ccccc1NC(=O)N(C)C[C@@H]1OCc2cnnn2CCCC(=O)N([C@@H](C)CO)C[C@H]1C	.	0.1	.	.	2.1	.
COc1ccc(Nc2ncc(C(=O)O)c3ccccc23)cc1	8.3	4.1	-1.0	-9.2	0.4	-2.5
C[C@H](CO)N1C[C@H](C)[C@@H](CN(C)C(=O)Nc2ccc(C(F)(F)F)cc2)Oc2c(NC(=O)c3ccncc3)cccc2C1=O	8.3	-6.4	-23.6	-12.2	0.9	.
COc1ccccc1-c1c(-c2ccc(OCC(=O)NN)cc2O)n[nH]c1C(F)(F)F	-1.2	-20.3	-13.7	-24.0	6.9	-5.8
SMILES	OX1R antag-1	TAAR1 antag	OX1R antag-2	CHO parental Ca	TAAR1 agonist	GPR7 antagonist
CCn1c(SCC(=O)N2c3ccccc3CCc3ccccc32)nc2c1c(=O)n(C)c(=O)n2C	10.6	13.8	-21.8	-13.3	5.5	-2.4
CC(C)c1ccc(NC(=O)Nc2nc(C(N)CCc3ccccc3)cs2)cc1 (stereo unspecified)	.	32.5	.	.	42.4*	.
CC(=O)n1c2ccccc2c2c1c1ccccc1n2C	60.9*	9.2	-0.5	-20.1	2.1	-9.4
O=C(Cc1n[nH]c(=O)[nH]c1=O)N/N=C/c1cccc(Cl)c1	14.1	8.2	-8.1	-7.0	29.0	-4.2
CSCCC(NC(=O)c1ccc([N+](=O)[O-])cc1Cl)C(=O)OCC(=O)NC(=O)CN1CCCC1=O (stereo unspecified)	55.9*	-3.0	-0.9	-8.5	0.1	.
O=[N+]([O-])c1ccc(N2CCOCC2)cn1	40.1*	13.5	-16.1	-2.5	1.9	-3.0
C[C@H](NC(=O)c1ccc(C(C)(C)C)cc1)C(=O)N1CCOCC1	0.5	1.7	22.3	-6.4	22.1	.
COc1cc(OC)c2c(=O)cc(-c3ccccc3)oc2c1	44.4*	8.5	-30.0	-16.1	0.6	-25.4
COC(=O)C[C@@H]1OC[C@H](CO)N1S(=O)(=O)c1ccc(C)cc1	.	-2.2	.	.	2.8	.
Cc1ccc2nc(N/N=C/c3ccccc3F)nc(-c3ccccc3)c2c1	50.8*	13.1	-22.3	-22.3	2.9	-4.5
CC(Oc1ccc2ccccc2c1)C(=O)NNC(=O)Nc1ccccc1 (stereo unspecified)	.	-17.8	.	.	1.2	-8.5
COc1ccc(NC(=O)CCCSc2nc(-c3ccco3)cc(C(F)(F)F)n2)cc1OC	65.8*	16.9	-9.7	-12.5	18.1	-8.0
O=C1/C(=C\c2ccc([N+](=O)[O-])cc2)CCc2ccccc21	8.6	-28.8	-3.4	-8.8	0.4	-10.0
Cc1cccc(N2CCN(C(=O)C3CC(=O)N(c4ccc5c(c4)OCCO5)C3)CC2C)c1 (stereo unspecified)	-3.7	55.1*	0.8	-14.1	17.1	.
O=C(Nc1ccc(F)cc1)Nc1cccc(Br)c1	57.6*	21.9	61.4*	75.8*	6.3	.
COc1ccc(C(=O)Oc2ccc3ccc(=O)oc3c2)cc1	9.4	-4.4	1.2	-0.7	5.7	15.6
